PMI act = increases human mannose-6-phosphate isomerase activity; P34949; purified human PMI, coupled resazurin fluorescence, 20 min; stronger effect = higher value; 1 = vehicle control, 0 substrate-free wells; activation factor at 20 µM; actives 0.005% (n = 190,000);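 active = activation factor of 2 or more at 20 µM, relative to plate controls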
Target sequence (P34949 whole entry, looked up): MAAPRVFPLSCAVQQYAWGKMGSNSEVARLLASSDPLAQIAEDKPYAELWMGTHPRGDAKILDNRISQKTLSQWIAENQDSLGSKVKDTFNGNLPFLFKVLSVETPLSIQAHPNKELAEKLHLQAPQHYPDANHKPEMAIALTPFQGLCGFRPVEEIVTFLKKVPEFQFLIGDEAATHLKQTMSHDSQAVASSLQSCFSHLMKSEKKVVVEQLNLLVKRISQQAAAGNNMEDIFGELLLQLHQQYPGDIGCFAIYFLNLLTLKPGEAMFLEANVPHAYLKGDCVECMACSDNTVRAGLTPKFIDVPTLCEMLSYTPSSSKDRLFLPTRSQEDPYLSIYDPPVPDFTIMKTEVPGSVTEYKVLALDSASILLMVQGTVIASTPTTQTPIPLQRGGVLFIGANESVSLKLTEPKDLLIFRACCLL
Diaph act CS = counter-screen for diaphorase-based assays: diaphorase activators and chemical reducers | Diaphorase/resazurin coupled assay, resorufin fluorescence, 16 min; stronger effect = higher value; 1 = vehicle wells, 0 = NADH-free wells | activation factor at 20 µM | actives 0.005% (n = 190,000);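 active = diaphorase activity raised at least twofold by the compound at 20 µM; inactive = activation factor below 2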
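Material: purified diaphorase enzyme from Clostridium kluyveri / Medium: HEPES pH 7.4 buffer with MgCl2 and Tween 20 / Schedule: enzyme reaction of 16 min at room temperature / Measured by: resorufin fluorescence, excitation 544 nm, emission 590 nm / Evaluation: rise in resorufin formation, marking diaphorase activation or chemical reduction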
Diaphorase inh = diaphorase inhibition or chemical oxidation counter-screen. diaphorase resazurin-to-resorufin fluorescence, NADH, 16 min; bacterial (C. kluyveri) enzyme, not human. inhibition, % at 20 µM. actives 0.69% (n = 190,000). AID 1217;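 active = primary screen inhibition at 20 µM above a set limit, cut at about 50% in these data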
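Test system: bacterial diaphorase enzyme (C. kluyveri); Quantity: 0.14 U/mL diaphorase, enzyme working solution; Times: reaction incubation of 16 min at room temperature; Measured by: fluorescence of resorufin formed from resazurin, Ex 544/Em 590 nm; Benchmarks: positive control minus NADH, DMSO neutral control.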
G6PDH counter = L. mesenteroides G6PDH inhibition counter-screen; Purified L. mesenteroides G6PDH, diaphorase/resazurin coupled fluorescence, 45 min; inhibition, % at 5 µM; actives 0.12% (n = 200,000); AID 1020; in the data active = inhibition above about 50%
PMI act satM6P = increases human PMI activity with near-saturating mannose 6-phosphate | activation factor at 20 µM | actives 0.34% (n = 190,000) | coupled PMI enzyme assay, resazurin fluorescence, 20 min; stronger effect = higher value; 1 = untreated enzyme, 0 = substrate-free blank | AID 1216 | P34949;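 active = activation factor of 2 or more at 20 µM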
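Test system: human phosphomannose isomerase with PGI, G6PDH, diaphorase coupling enzymes; Amount: PMI at 15 ng/mL final; Reagent: Mannose-6-phosphate 1.0 mM (near-saturating) plus 0.22 mM NADP+; Timing: 20 min, room temperature; Technique: resorufin fluorescence at Ex 544/Em 590 nm; Dosing: 20 µM single dose.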
A number is an active result. An excerpt weighted towards active compounds, which were near 1.1% of everything screened.

Results for N#Cc1c(NCCO)nc(NCc2ccccc2)c2c1CCN(Cc1ccccc1)C2 ?
PMI act: inactive; Diaph act CS: inactive; Diaphorase inh: 59; G6PDH counter: inactive; PMI act satM6P: inactive

Results for COc1cc(C2C3=C(CCCC3=O)Nc3[nH]n(-c4ccccc4)c(=O)c32)cc(OC)c1OC (stereo not given) ?
PMI act: inactive; Diaph act CS: inactive; Diaphorase inh: inactive; G6PDH counter: inactive; PMI act satM6P: inactive

How did CNC[C@H](O)c1ccc(O)c(O)c1 do in these assays?
PMI act: inactive; Diaph act CS: inactive; Diaphorase inh: 58.6; G6PDH counter: 64.2; PMI act satM6P: inactive

What do the screens show for `CCSc1ccc2nnc(-c3cccc(F)c3)n2n1`?
PMI act: inactive; Diaph act CS: inactive; Diaphorase inh: inactive; G6PDH counter: inactive; PMI act satM6P: 2

What do the screens show for `COc1cc(C2CC(=O)NC3=C2C(=O)CC(C)(C)C3)cc(OC)c1O` (stereo not given)?
PMI act: inactive; Diaph act CS: inactive; Diaphorase inh: inactive; G6PDH counter: 50.5; PMI act satM6P: inactive

How did CCO[C@@H]1OC(C(=O)N2CCN(C)CC2)=C[C@H](c2ccc(C(F)(F)F)cc2)[C@H]1CCCO do in these assays?
PMI act: inactive; Diaph act CS: inactive; Diaphorase inh: inactive; G6PDH counter: inactive; PMI act satM6P: inactive

How did CCc1ccc(OCC(=O)Nc2cc(S(=O)(=O)CC)ccc2O)cc1 do in these assays?
PMI act: inactive; Diaph act CS: inactive; Diaphorase inh: inactive; G6PDH counter: inactive; PMI act satM6P: inactive

How did CC(=O)OCCN(C)c1cc(SC(C)C)c2nonc2c1[N+](=O)[O-] do in these assays?
PMI act: inactive; Diaph act CS: inactive; Diaphorase inh: inactive; G6PDH counter: inactive; PMI act satM6P: inactive

How did CCSc1oc(-c2cccs2)nc1S(=O)(=O)c1ccccc1 do in these assays?
PMI act: inactive; Diaph act CS: inactive; Diaphorase inh: inactive; G6PDH counter: inactive; PMI act satM6P: 2

How did Nc1nc2c(s1)COc1ccccc1-2 do in these assays?
PMI act: inactive; Diaph act CS: inactive; Diaphorase inh: inactive; G6PDH counter: inactive; PMI act satM6P: inactive

Results for CC(=O)Nc1ccccc1C(=O)C(=O)NCCc1ccccc1 ?
PMI act: inactive; Diaph act CS: inactive; Diaphorase inh: inactive; G6PDH counter: inactive; PMI act satM6P: inactive

Results for Nc1nc(=S)[nH]c2c1C1(CCCCC1)Cc1ccccc1-2 ?
PMI act: inactive; Diaph act CS: inactive; Diaphorase inh: 53.2; G6PDH counter: inactive; PMI act satM6P: inactive

How did Nc1c(C(=O)NC2CC2)sc2nc3c(c(-c4ccco4)c12)CC/C3=C/c1ccco1 do in these assays?
PMI act: inactive; Diaph act CS: inactive; Diaphorase inh: 87; G6PDH counter: inactive; PMI act satM6P: inactive

What do the screens show for `O=c1c(S(=O)(=O)c2ccc(Cl)cc2)cn(Cc2ccccc2F)c2ccc(F)cc12`?
PMI act: inactive; Diaph act CS: inactive; Diaphorase inh: inactive; G6PDH counter: inactive; PMI act satM6P: inactive

What do the screens show for `Cn1c(=O)c2c(-c3ccccc3F)c3c(nc2n(C)c1=O)-c1ccccc1C3O` (stereo not given)?
PMI act: inactive; Diaph act CS: inactive; Diaphorase inh: inactive; G6PDH counter: inactive; PMI act satM6P: 2.1

How did CC(C)COc1cccc(C(=O)NC(=S)NCc2cccnc2)c1 do in these assays?
PMI act: inactive; Diaph act CS: inactive; Diaphorase inh: 51; G6PDH counter: inactive; PMI act satM6P: inactive

Results for CC1CCCC/C1=N\NC(=S)Nc1cccnc1 (stereo not given) ?
PMI act: inactive; Diaph act CS: inactive; Diaphorase inh: inactive; G6PDH counter: inactive; PMI act satM6P: inactive

Results for O=[N+]([O-])c1ccc([N+](=O)[O-])c(Nc2ccc(N3CCOCC3)cc2)c1 ?
PMI act: inactive; Diaph act CS: inactive; Diaphorase inh: inactive; G6PDH counter: inactive; PMI act satM6P: inactive

Results for Oc1c(Cl)cc(Cl)cc1C1=NNC(c2ccc(Cl)cc2)C1 (stereo not given) ?
PMI act: inactive; Diaph act CS: inactive; Diaphorase inh: inactive; G6PDH counter: inactive; PMI act satM6P: 2.6

What do the screens show for `Cc1c(N=Nc2ccc(O)cc2)c(=O)n(-c2ccccc2)n1C`?
PMI act: inactive; Diaph act CS: inactive; Diaphorase inh: inactive; G6PDH counter: inactive; PMI act satM6P: inactive

How did CCN(CC)CCNC(=O)c1c(O)c2cc(OC)c(OC)cc2[nH]c1=O do in these assays?
PMI act: inactive; Diaph act CS: inactive; Diaphorase inh: inactive; G6PDH counter: inactive; PMI act satM6P: inactive

Results for O=c1c(N2CCCCC2)coc2ccccc12 ?
PMI act: inactive; Diaph act CS: inactive; Diaphorase inh: inactive; G6PDH counter: inactive; PMI act satM6P: 2

How did N#CC1=C(c2ccc(-c3ccccc3)cc2)COC1=O do in these assays?
PMI act: inactive; Diaph act CS: inactive; Diaphorase inh: inactive; G6PDH counter: inactive; PMI act satM6P: 2.4

How did NC(=O)c1nsc(C(=O)N(c2cccc(F)c2)C(C(=O)NCC2CCCO2)c2cccs2)c1N (stereo not given) do in these assays?
PMI act: inactive; Diaph act CS: inactive; Diaphorase inh: inactive; G6PDH counter: inactive; PMI act satM6P: inactive

Results for N#Cc1c2nc3ccccc3nc2n2cc(NC(=O)c3ccc(F)cc3)ccc12 ?
PMI act: inactive; Diaph act CS: inactive; Diaphorase inh: 89.9; G6PDH counter: inactive; PMI act satM6P: inactive

What do the screens show for `O=C(NNc1ccc(O)cc1)c1ccc(Br)cc1`?
PMI act: inactive; Diaph act CS: inactive; Diaphorase inh: inactive; G6PDH counter: inactive; PMI act satM6P: 2.2

What do the screens show for `CCCC1Nc2ccc(C(=O)O)cc2C2C=CCC12` (stereo not given)?
PMI act: inactive; Diaph act CS: inactive; Diaphorase inh: inactive; G6PDH counter: inactive; PMI act satM6P: 2

What do the screens show for `CN(O)/C=c1/ccc2c(n1)C(=O)C=CC=2`?
PMI act: inactive; Diaph act CS: inactive; Diaphorase inh: 68.7; G6PDH counter: 57.5; PMI act satM6P: inactive

What do the screens show for `O=c1[nH]c2sc3c(c2c(=O)n1Cc1ccccc1)CCC3`?
PMI act: inactive; Diaph act CS: inactive; Diaphorase inh: inactive; G6PDH counter: inactive; PMI act satM6P: inactive

How did Cn1cc2cc(NC(N)=S)ccc2n1 do in these assays?
PMI act: inactive; Diaph act CS: inactive; Diaphorase inh: inactive; G6PDH counter: inactive; PMI act satM6P: inactive

What do the screens show for `O=C(CSc1nnc(CCCN2C(=O)c3cccc4cccc(c34)C2=O)n1-c1ccccc1)N1CCCCC1`?
PMI act: inactive; Diaph act CS: inactive; Diaphorase inh: 71.7; G6PDH counter: inactive; PMI act satM6P: inactive

How did Cc1cc(C)nc(NC2=NCCN2C(=S)Nc2c(C)cccc2C)n1 do in these assays?
PMI act: inactive; Diaph act CS: inactive; Diaphorase inh: inactive; G6PDH counter: inactive; PMI act satM6P: inactive

Screening data: PubChem BioAssay, Sanford-Burnham Center for Chemical Genomics
